Assay results as given in ChEMBL document CHEMBL1255409, “In vitro activity of ceftaroline against 623 diverse strains of anaerobic bacteria” (2010).

Tests used:
Type in all cases: functional
Clostridium tertium = assay: Antimicrobial activity against Clostridium tertium under anaerobic conditions after 44 hrs by CLSI-M11-47 protocol based agar dilution method
Summary of the method: (§1)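 Reference agar dilution per CLSI M11-A7 with plates made on test day. Clinical isolates were stored at −70°C in 20% skim milk, subcultured twice, and 48-h cell paste was suspended in brucella broth to 0.5 McFarland. About 10^5 CFU/spot was applied with a Steers replicator. Plates were incubated 44 h at 37°C anaerobically. MIC was the lowest concentration giving complete inhibition or marked growth reduction versus the drug-free control.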

Prevotella corporis = assay: Antimicrobial activity against Prevotella corporis under anaerobic conditions after 44 hrs by CLSI-M11-47 protocol based agar dilution method
Summary of the method: (§2)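 Clinical isolates were stored at −70°C in 20% skim milk and identified phenotypically or by partial 16S rRNA sequencing. Each strain was subcultured twice from frozen stock. Cell paste from 48-h cultures was suspended in brucella broth to a 0.5 McFarland standard. About 10^5 CFU per spot were applied by Steers replicator to agar dilution plates prepared on the day of testing. Plates were incubated 44 h at 37°C in an anaerobic chamber. MIC was taken as the lowest concentration giving complete inhibition or marked reduction of growth versus the drug-free control.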

Clostridium baratii = assay: Antimicrobial activity against Clostridium baratii under anaerobic conditions after 44 hrs by CLSI-M11-47 protocol based agar dilution method
Clostridium aldenense = assay: Antimicrobial activity against Clostridium aldenense under anaerobic conditions after 44 hrs by CLSI-M11-47 protocol based agar dilution method; conditions: Enterocloster aldenensis; summary of the method: as §1
Prevotella intermedia = assay: Antimicrobial activity against Prevotella intermedia under anaerobic conditions after 44 hrs by CLSI-M11-47 protocol based agar dilution method; summary of the method: as §2
[1] = test system: Fusobacterium necrophorum; assay: Antimicrobial activity against Fusobacterium necrophorum under anaerobic conditions after 44 hrs by CLSI-M11-47 protocol based agar dilution method; summary of the method: as §1
Anaerococcus prevotii = assay: Antimicrobial activity against Anaerococcus prevotii under anaerobic conditions after 44 hrs by CLSI-M11-47 protocol based agar dilution method; summary of the method: as §1
Actinomyces turicensis = assay: Antimicrobial activity against Actinomyces turicensis under anaerobic conditions after 44 hrs by CLSI-M11-47 protocol based agar dilution method; conditions: Schaalia turicensis; summary of the method: as §1
Clostridium hathewayi = assay: Antimicrobial activity against Clostridium hathewayi under anaerobic conditions after 44 hrs by CLSI-M11-47 protocol based agar dilution method; conditions: Hungatella hathewayi; summary of the method: as §1
Prevotella bergensis = assay: Antimicrobial activity against Prevotella bergensis under anaerobic conditions after 44 hrs by CLSI-M11-47 protocol based agar dilution method; conditions: Hallella bergensis; summary of the method: as §2
Mogibacterium timidum = assay: Antimicrobial activity against Mogibacterium timidum under anaerobic conditions after 44 hrs by CLSI-M11-47 protocol based agar dilution method; summary of the method: as §2
Clostridium glycolicum = assay: Antimicrobial activity against Clostridium glycolicum under anaerobic conditions after 44 hrs by CLSI-M11-47 protocol based agar dilution method; conditions: Terrisporobacter glycolicus; summary of the method: as §1
[2] = test system: Peptostreptococcus stomatis; assay: Antimicrobial activity against Peptostreptococcus stomatis under anaerobic conditions after 44 hrs by CLSI-M11-47 protocol based agar dilution method; summary of the method: as §2
Clostridium citroniae = assay: Antimicrobial activity against Clostridium citroniae under anaerobic conditions after 44 hrs by CLSI-M11-47 protocol based agar dilution method; conditions: Enterocloster citroniae; summary of the method: as §1
[3] = test system: Peptoniphilus asaccharolyticus; assay: Antimicrobial activity against Peptoniphilus asaccharolyticus under anaerobic conditions after 44 hrs by CLSI-M11-47 protocol based agar dilution method; summary of the method: as §2
Prevotella tannerae = assay: Antimicrobial activity against Prevotella tannerae under anaerobic conditions after 44 hrs by CLSI-M11-47 protocol based agar dilution method; conditions: Alloprevotella tannerae; summary of the method: as §2
Eubacterium cylindroides = assay: Antimicrobial activity against Eubacterium cylindroides under anaerobic conditions after 44 hrs by CLSI-M11-47 protocol based agar dilution method; conditions: Faecalitalea cylindroides; summary of the method: as §1
Anaerococcus murdochii = assay: Antimicrobial activity against Anaerococcus murdochii under anaerobic conditions after 44 hrs by CLSI-M11-47 protocol based agar dilution method; summary of the method: as §1
Lacticaseibacillus casei = assay: Antimicrobial activity against Lactobacillus casei under anaerobic conditions after 44 hrs by CLSI-M11-47 protocol based agar dilution method; summary of the method: as §2
[4] = test system: Enterocloster clostridioformis; assay: Antimicrobial activity against Clostridium clostridioforme under anaerobic conditions after 44 hrs by CLSI-M11-47 protocol based agar dilution method; summary of the method: as §1
Bacteroides ovatus = assay: Antimicrobial activity against Bacteroides ovatus under anaerobic conditions after 44 hrs by CLSI-M11-47 protocol based agar dilution method; summary of the method: as §1
Fusobacterium varium = assay: Antimicrobial activity against Fusobacterium varium under anaerobic conditions after 44 hrs by CLSI-M11-47 protocol based agar dilution method; summary of the method: as §2
Atopobium parvulum = assay: Antimicrobial activity against Atopobium parvulum under anaerobic conditions after 44 hrs by CLSI-M11-47 protocol based agar dilution method; conditions: Lancefieldella parvula; summary of the method: as §1
Propionibacterium avidum = assay: Antimicrobial activity against Propionibacterium avidum under anaerobic conditions after 44 hrs by CLSI-M11-47 protocol based agar dilution method; conditions: Cutibacterium avidum; summary of the method: as §2
Eggerthella lenta = assay: Antimicrobial activity against Eggerthella lenta under anaerobic conditions after 44 hrs by CLSI-M11-47 protocol based agar dilution method; summary of the method: as §1
[5] = test system: Porphyromonas asaccharolytica; assay: Antimicrobial activity against Porphyromonas asaccharolyticus under anaerobic conditions after 44 hrs by CLSI-M11-47 protocol based agar dilution method; summary of the method: as §2
Collinsella aerofaciens = assay: Antimicrobial activity against Colinsella aerofaciens under anaerobic conditions after 44 hrs by CLSI-M11-47 protocol based agar dilution method; summary of the method: as §1
Finegoldia magna = assay: Antimicrobial activity against Finegoldia magna under anaerobic conditions after 44 hrs by CLSI-M11-47 protocol based agar dilution method; summary of the method: as §1
[6] = test system: Anaerococcus lactolyticus; assay: Antimicrobial activity against Anaerococcus lactolyticus under anaerobic conditions after 44 hrs by CLSI-M11-47 protocol based agar dilution method; summary of the method: as §1
Parabacteroides merdae = assay: Antimicrobial activity against Bacteroides merdae under anaerobic conditions after 44 hrs by CLSI-M11-47 protocol based agar dilution method; summary of the method: as §1
Clostridium bolteae = assay: Antimicrobial activity against Clostridium bolteae under anaerobic conditions after 44 hrs by CLSI-M11-47 protocol based agar dilution method; conditions: Enterocloster bolteae; summary of the method: as §1
Clostridium perfringens = assay: Antimicrobial activity against Clostridium perfringens under anaerobic conditions after 44 hrs by CLSI-M11-47 protocol based agar dilution method

CO/N=C(\C(=O)N[C@@H]1C(=O)N2C(C(=O)O)=C(CSc3nc(=O)c(O)nn3C)CS[C@H]12)c1csc(N)n1 [CEFTRIAXONE]
> 64 µg/mL: MIC50 (Bacteroides ovatus) | MIC90 (Bacteroides ovatus) | MIC50 (Eggerthella lenta) | MIC90 (Eggerthella lenta) | MIC50 (Parabacteroides merdae) | MIC90 (Parabacteroides merdae)
0.5 µg/mL: MIC90 (Anaerococcus prevotii) | MIC90 (Actinomyces turicensis) | MIC50 (Mogibacterium timidum) | MIC50 (Eubacterium cylindroides) | MIC50 (Atopobium parvulum) | MIC90 (Propionibacterium avidum) | MIC50 (Collinsella aerofaciens) | MIC50 (Clostridium perfringens)
0.03 µg/mL: MIC90 [1]
8 µg/mL: MIC90 (Prevotella corporis) | MIC90 (Prevotella bergensis) | MIC90 [2] | MIC90 (Prevotella tannerae) | MIC90 (Fusobacterium varium) | MIC90 (Finegoldia magna)
0.25 µg/mL: MIC50 (Anaerococcus prevotii) | MIC90 [3] | MIC50 (Anaerococcus murdochii) | MIC50 (Propionibacterium avidum) | MIC50 [6]
4 µg/mL: MIC50 (Clostridium aldenense) | MIC50 (Clostridium hathewayi) | MIC50 (Clostridium citroniae) | MIC50 [4] | MIC50 (Finegoldia magna) | MIC50 (Clostridium bolteae)
0.06 µg/mL: MIC50 [5] | MIC90 [5]
0.125 µg/mL: MIC50 (Actinomyces turicensis) | MIC50 [3]
64 µg/mL: MIC90 (Clostridium tertium) | MIC90 (Clostridium baratii) | MIC90 (Clostridium glycolicum) | MIC90 (Lacticaseibacillus casei)
16 µg/mL: MIC90 (Prevotella intermedia) | MIC90 (Anaerococcus murdochii) | MIC90 [6]
1 µg/mL: MIC50 (Prevotella corporis) | MIC50 (Prevotella intermedia) | MIC50 (Prevotella bergensis) | MIC50 (Prevotella tannerae) | MIC50 (Fusobacterium varium)
2 µg/mL: MIC50 (Clostridium tertium) | MIC50 (Clostridium baratii) | MIC90 (Mogibacterium timidum) | MIC50 (Clostridium glycolicum) | MIC50 [2] | MIC90 (Eubacterium cylindroides) | MIC90 (Atopobium parvulum) | MIC90 (Collinsella aerofaciens) | MIC90 (Clostridium perfringens)
0.015 µg/mL: MIC50 [1]
32 µg/mL: MIC90 (Clostridium aldenense) | MIC90 (Clostridium hathewayi) | MIC90 (Clostridium citroniae) | MIC50 (Lacticaseibacillus casei) | MIC90 [4] | MIC90 (Clostridium bolteae)
